# The list is not random: actives were taken first. Their share in the collection is about 3.7%.
# KCNQ1 pot: potentiates or activates the human KCNQ1 potassium channel; B-score at 10 µM; CHO-K1 KCNQ1, thallium flux FluxOR fluorescence; hits give high values; 310,000 tested, 0.35% active; P51787; AID 2648;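 active means fluorescence ratio B-score, a plate-corrected score, at least three library SD, with initial intensity B-score within 5 SD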
#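 System: CHO-K1 cells stably expressing KCNQ1 / Medium: assay buffer for compound exposure, DMSO matched across wells / Reagent: thallium- and potassium-containing depolarizing buffer / Compound: one concentration, matched DMSO / Incubation: 20 min compound pretreatment at room temperature / Measured by: kinetic FluxOR fluorescence, 10 s baseline plus 110 s post-stimulus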
# KCNQ1 block: inhibitors of human KCNQ1 potassium channel; CHO-K1 KCNQ1, FluxOR thallium flux fluorescence; hits give high values; B-score at 10 µM; 310,000 tested, 1.3% active; AID 2642;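 active means compounds whose thallium flux B-score, printed positive for inhibition, exceeds three library SD while starting fluorescence stays within three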;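 further: channel opened by potassium depolarization with thallium stimulus after 20 min compound exposure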
# KCNK3 block: human KCNK3 channel inhibition, primary screen. CHO-KCNK3 thallium flux, FluxOR fluorescence; hits give low values. B-score at 10 µM. O14649. 340,000 tested, 0.84% active;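 active means B-score under library mean minus 4 SD, starting fluorescence ratio at most library mean plus 5 SD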;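 further: more negative B-score means stronger inhibition of thallium flux through KCNK3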
# Target sequence (O14649 whole entry, looked up): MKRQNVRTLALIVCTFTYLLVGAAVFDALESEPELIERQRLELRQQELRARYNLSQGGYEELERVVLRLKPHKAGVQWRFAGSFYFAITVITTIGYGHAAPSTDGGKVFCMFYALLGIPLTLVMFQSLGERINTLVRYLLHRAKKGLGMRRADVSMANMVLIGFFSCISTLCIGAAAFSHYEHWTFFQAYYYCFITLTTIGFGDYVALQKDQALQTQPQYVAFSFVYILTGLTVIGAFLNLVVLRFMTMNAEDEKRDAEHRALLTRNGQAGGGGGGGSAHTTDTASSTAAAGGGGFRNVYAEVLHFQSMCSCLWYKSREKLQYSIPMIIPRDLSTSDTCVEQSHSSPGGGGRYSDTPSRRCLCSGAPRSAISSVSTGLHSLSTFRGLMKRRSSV
# hERG rescue: shields human hERG channel from block by proarrhythmic agents. Q12809. 310,000 tested, 0.51% active. AID 1511. CHO-hERG, FluxOR thallium flux, dofetilide IC70 present. activation (rescue from dofetilide block), less the hit threshold, % at 10 µM;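 active means activation above the mean of controls blocked by dofetilide plus 5 SD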;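 further: thallium influx through hERG after potassium depolarization seen as dye fluorescence rise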
# Kir21 inh: Kir2.1 (mouse) channel inhibition; B-score at 10 µM; 310,000 tested, 0.85% active; P35561; HEK293-Kir2.1, FluxOR thallium flux fluorescence; hits give low values;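 active means fluorescence ratio B-score at or below minus 3 SD of library scores, with starting-brightness B-score within 2 SD, cut at about -4.2 in these data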;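 further: channel flux triggered by added potassium and thallium sulfate stimulus; B-score of peak minus minimum fluorescence over baseline after thallium stimulus; more negative B-score means stronger Kir2.1 block with less thallium influx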
# KCNK9 inh: blocks the human KCNK9 two-pore domain potassium channel; Q9NPC2; HEK293 KCNK9, FluxOR thallium flux fluorescence; hits give low values; B-score at 10 µM; 310,000 tested, 1.2% active;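 active means ratio B-score over 3 SD below the library mean, with starting fluorescence within 5 SD of its mean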;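 further: negative B-score means less thallium flux so channel inhibition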
# An asterisk follows results filed as active; i = inactive; x = not tested or not shown.
SMILES,KCNQ1 pot,KCNQ1 block,KCNK3 block,hERG rescue,Kir21 inh,KCNK9 inh
CC1=CCC2C(=O)N(c3cccc(C(=O)Nc4ccccc4Cl)c3)C(=O)C2C1 (configuration not stated),i,i,i,-4,0.19,i
CCCCC/C=N/NC(=O)c1[nH]c2ccc([N+](=O)[O-])cc2c1C,i,i,i,-15,0.01,i
COc1ccc(CCNC(=O)c2ccccc2OCc2c(C)noc2C)cc1,x,x,i,x,x,x
CN(N=Nc1cccc([N+](=O)[O-])c1)c1ccccc1,i,i,i,-3,0.22,-6.7*
Cc1ccc(Nc2cc(C)c3ccc(O)cc3n2)cc1C,i,i,i,-29,-5.1*,i
CC(C)(C)c1ccc(C(=O)NC(=S)N2CCCCCC2)cc1,22*,i,i,8.4*,1.7,i
CC(=O)c1sc(NC(=O)CN2C(=O)C3CC=CCC3C2=O)nc1-c1ccccc1 (configuration not stated),i,i,i,-5,-2,i
N#Cc1ccc(-c2nc3cc(Cl)ccc3c(=O)n2O)cc1,i,i,i,-3,-0.9,i
C=CCN1C(=O)C2C3CC(=O)C(c4ccccc43)C2C1=O (configuration not stated),i,i,i,-10,-1.7,i
Cc1nn(C)c(C)c1NS(=O)(=O)c1c(C)n[nH]c1C,x,x,i,x,x,x
O=C1N(Cc2ccc(F)cc2)CCN1c1ccc(F)cc1,19*,i,i,-14,-0.45,i
CCOC(=O)c1sc(NC(=O)CSc2nnc(C)s2)c(C(=O)OCC)c1C,i,i,i,-7,0.24,-6.8*
COc1ccc(C(=O)NC(=S)N2CCC(C)CC2)cc1Br,27*,i,i,15*,-2,i
COc1ccc(OC)c(Nc2nc(-c3sc(C)nc3C)cs2)c1,i,i,i,-22,1.1,i
CCCCn1nnc(NC(=O)c2ccc(-c3ccccc3[N+](=O)[O-])o2)n1,i,i,i,-31,0.03,i
N=c1oc2cc(O)ccc2cc1C(=O)Nc1ccc(Cl)cc1,i,6*,i,-7,0.35,i
COc1ccc(NC(=O)CN2CCN(c3ccccc3)CC2)cc1,i,i,i,-3,0.63,i
CC(C)[C@H](NC(=O)c1ccco1)C(=O)N(C)Cc1c(F)cccc1Cl,i,i,i,-5,0.27,i
COc1cccc(OC)c1OCCCOc1c(OC)cccc1OC,i,i,i,-2,-0.14,i
COc1cc(OC)cc(C(C)=O)c1,i,i,i,5.7*,1.2,i
COc1cc(OC)c(-c2cc(C(=O)O)ccc2OC)c(OC)c1,i,i,i,-8,0.1,i
Fc1cccc(/C=N/Nc2ccccn2)c1,i,i,i,-11,-1.5,i
Cc1cc(C)nc(SCCC(=O)Nc2ccccc2Cl)n1,i,i,i,-14,-0.06,i
NC(=O)NCCN1CCN(c2ncc(C(F)(F)F)cc2Cl)CC1,i,i,i,-2,-1.5,i
N#CC(c1ccc(Cl)cc1)N1CCOCC1 (configuration not stated),i,i,i,-4,0.07,i
SMILES,KCNQ1 pot,KCNQ1 block,KCNK3 block,hERG rescue,Kir21 inh,KCNK9 inh
O=C(Nc1nc(-c2ccc(S(=O)(=O)N3CCCC3)cc2)cs1)c1cccs1,x,x,-11*,x,x,x
COc1cccc(C(=O)CC(=O)C(=O)Nc2ccc(C)cc2Cl)c1,i,i,i,31*,-0.01,i
O=C(c1cccc(S(=O)(=O)N2CCCc3ccccc32)c1)N1CCN(c2ccccc2)CC1,x,x,-9.5*,x,x,x
N#CCc1ccccc1C(=O)OCC(=O)N(Cc1ccccc1)Cc1ccccc1,x,x,-9.4*,x,x,x
COc1ccc(NC(=O)c2cccs2)cc1NC(=O)c1ccco1,i,i,i,-5,-0.57,i
Clc1ccc(C2=C3CCCCn4c(-c5ccccc5)c[n+](c43)C2)cc1,i,7*,i,-23,0.54,i
CN1C(=O)/C(=C\c2ccccc2OCc2ccccc2)SC1=S,i,i,i,0,0.39,i
CCN(C(=O)COC(=O)c1ccc([N+](=O)[O-])o1)c1cccc2ccccc12,x,x,i,x,x,x
COc1ccccc1NC(=O)C(=O)NNC(=O)COc1ccc2ccccc2c1,84*,i,i,56*,1.7,i
O=C(NC1CC(=O)N(c2cccc(F)c2)C1)C(=O)c1c[nH]c2ccccc12 (configuration not stated),i,i,i,-3,-0.14,i
Clc1ccc(-c2ccnc3nc(N4CCOCC4)nn23)c(Cl)c1,x,x,i,x,x,x
Nc1ccc2nc3c(=O)n(CCc4ccccc4)c(=O)[nH]c3nc2c1,i,8*,i,-26,-11,i
CC12COC3(C(=O)Nc4ccccc4)CC1CCC32C (configuration not stated),i,i,i,-7,1.9,i
COc1cnc(-c2ccccn2)nc1Oc1ccc(Cl)c2ccccc12,i,i,i,-4,1.3,-8.1*
CC(C)C(NC(=O)Nc1ccccc1)C(=O)Nc1cccc(S(=O)(=O)N(C)C)c1 (configuration not stated),i,i,i,-5,-0.69,i
O=C1CCCC2=C1C(c1ccc(Cl)cc1)C1C(=O)c3ccccc3C1=N2 (configuration not stated),i,i,i,-17,0.26,i
Cc1ccccc1C(=O)NC(=S)NCCc1ccccc1,i,i,i,-3,-0.92,i
Cc1ccc(S(=O)(=O)/N=C2/NC(=O)/C(=C\c3cc(Br)cc(Br)c3O)S2)cc1,i,7*,i,-16,-11,i
CN(Cc1ccc(C#CCCO)cc1)CC1CCCN(CCc2ccc(Cl)cc2)C1 (configuration not stated),i,i,i,-10,-9.4*,i
CCOc1ccc(NC(=O)/C(C=Nc2ccccc2)=C(\C)O)cc1,i,i,i,-6,1.9,i
CCCCCCCNC(=O)C1(CC2CC(c3ccc(Cl)cc3)=NO2)CCNCC1 (configuration not stated),i,i,i,-17,-10*,i
Cc1cccc(-c2oc3ccc(-c4ccc5c(c4)OCO5)cc3c2/C=C/c2ccc(N)cc2)c1,i,i,i,-6,0.21,i
